Results as given in ChEMBL document CHEMBL5096186, “Design, Synthesis, and Biological Evaluation of Novel Pyrimido[4,5-b]indole Derivatives Against Gram-Negative Multidrug-Resistant Pathogens” (J Med Chem, 2021).
≈ marks a conversion by molar mass, not a printed value.

What was measured:
Escherichia coli [1] = experiment: Antibacterial activity against ESBL-producing multidrug resistant Escherichia coli assessed as reduction in bacterial growth incubated for 18 to 20 hrs by CLSI based microdilution method; type: functional; settings: time 18-20 hrs
How it was run: (§1)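 Broth microdilution per CLSI. Compounds dissolved in DMSO (levofloxacin and meropenem in water) as 64 μg/mL stock, then serial twofold dilutions in broth giving 64 to 0.008 μg/mL. […] Clinical isolates tested as several strains per group; racemic GP-1 served as positive control; values given as MIC ranges.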

Escherichia coli [2] = experiment: Antibacterial activity against multidrug resistant wild type Escherichia coli ATCC BAA-2340 assessed as reduction in bacterial growth incubated for 18 to 20 hrs by CLSI based microdilution method; type: functional; settings: time 18-20 hrs; how it was run: as §1
Escherichia coli [3] = experiment: Antibacterial activity against multidrug resistant wild type Escherichia coli NCTC 13353 assessed as reduction in bacterial growth incubated for 18 to 20 hrs by CLSI based microdilution method; type: functional; settings: time 18-20 hrs; how it was run: as §1
Klebsiella pneumoniae [4] = experiment: Antibacterial activity against KPC2-producing multidrug resistant Klebsiella pneumoniae assessed as reduction in bacterial growth incubated for 18 to 20 hrs by CLSI based microdilution method; type: functional; settings: time 18-20 hrs; how it was run: as §1
Klebsiella pneumoniae [5] = experiment: Antibacterial activity agains wild type Klebsiella pneumoniae ATCC BAA-1705 assessed as reduction in bacterial growth incubated for 18 to 20 hrs by CLSI based microdilution method; type: functional; settings: time 18-20 hrs
How it was run: (§2)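 CLSI broth microdilution. Compounds in DMSO (levofloxacin and meropenem in water), serial twofold dilutions in broth, 64 to 0.008 μg/mL. […] Results reported as MIC ranges across strains.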

Klebsiella pneumoniae [6] = experiment: Antibacterial activity agains wild type Klebsiella pneumoniae ATCC BAA-2470 assessed as reduction in bacterial growth incubated for 18 to 20 hrs by CLSI based microdilution method; type: functional; settings: time 18-20 hrs; how it was run: as §1
Acinetobacter baumannii [7] = experiment: Antibacterial activity agains OXA23-producing multidrug resistant Acinetobacter baumannii assessed as reduction in bacterial growth incubated for 18 to 20 hrs by CLSI based microdilution method; type: functional; settings: time 18-20 hrs; how it was run: as §1
Acinetobacter baumannii [8] = experiment: Antibacterial activity against wild type Acinetobacter baumannii NCTC 13304 assessed as reduction in bacterial growth incubated for 18 to 20 hrs by CLSI based microdilution method; type: functional; settings: time 18-20 hrs; how it was run: as §1
Pseudomonas aeruginosa [9] = experiment: Antibacterial activity against IMP4-producing multidrug resistant Pseudomonas aeruginosa assessed as reduction in bacterial growth incubated for 18 to 20 hrs by CLSI based microdilution method; type: functional; settings: time 18-20 hrs; how it was run: as §1
Pseudomonas aeruginosa [10] = experiment: Antibacterial activity against wild type Pseudomonas aeruginosa ATCC 27853 assessed as reduction in bacterial growth incubated for 18 to 20 hrs by CLSI based microdilution method; type: functional; settings: time 18-20 hrs; how it was run: as §2
[11] = AUC (0 to infinity) in Sprague-Dawley rat at 5 mg/kg, iv measured upto 24 hrs by LC-MS/MS analysis; type: ADME, organism-based; design: time < 24 hrs, dose 5 mg/kg, route iv; settings: in vivo
How it was run: (§3)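 Male Sprague-Dawley rats, n = 3 per group, single intravenous dose. For 4 mg/kg: 180–280 g rats, vehicle 5% DMSO + 5% EtOH + 40% PEG300 + 50% saline, blood from the retrobulbar vein at 0.05–24 h. For 5 and 20 mg/kg: 180–300 g rats, vehicle 5% DMSO + 5% solutol + 90% saline, sampled at 0.083–24 h. Plasma quantified by LC/MS/MS. Parameters from mean plasma concentration by noncompartmental analysis; values are mean ± standard deviation.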

[12] = Elimination half life in Sprague-Dawley rat at 5 mg/kg, iv measured upto 24 hrs by LC-MS/MS analysis; type: ADME, organism-based; settings: in vivo, read-out: beta t1/2 (converted); how it was run: as §3
[13] = MRT in Sprague-Dawley rat at 5 mg/kg, iv measured upto 24 hrs by LC-MS/MS analysis; type: ADME, organism-based; settings: in vivo; how it was run: as §3
[14] = Clearance in Sprague-Dawley rat at 5 mg/kg, iv measured upto 24 hrs by LC-MS/MS analysis; type: ADME, organism-based; settings: in vivo; how it was run: as §3
[15] = Volume of distribution at the steady state in Sprague-Dawley rat at 5 mg/kg, iv measured upto 24 hrs by LC-MS/MS analysis; type: ADME, organism-based; settings: in vivo, read-out: Vdss; how it was run: as §3
[16] = target: hERG (KCNH2) potassium channel (Homo sapiens, UniProt Q12809); experiment: Inhibition of hERG potassium channel assessed as maximum inhibition rate at 40 uM at -80 mV holding potential incubated for 120 seconds by whole cell-automated voltage clamp analysis assay relative to control; type: toxicity; settings: time 120 sec
How it was run: (§4)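 Automated whole-cell patch clamp, holding potential −80 mV. Voltage protocol applied every 20 s. Baseline set with external solution containing 0.1% DMSO and stabilised 3 min. Compound applied until steady state, at least 3 min, then washout. Maximum tested concentration 40 μM, or 3 μM for cisapride as positive control.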

[17] = target: Voltage-gated inwardly rectifying potassium channel KCNH2 (Homo sapiens, UniProt Q12809); experiment: Inhibition of hERG potassium channel assessed as […] at -80 mV holding potential incubated for 120 seconds by whole cell-automated voltage clamp analysis assay; type: toxicity; how it was run: as §4
[18] = Metabolic stability in rat liver microsome assessed as elimination half life at 0.1 uM in presence of NADPH incubated upto 60 mins by LC-MS/MS analysis; type: ADME; settings: liver microsomes, read-out: beta t1/2
How it was run: (§5)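 Compound at 0.1 μM final, in 0.01% DMSO with 0.005% BSA. Incubated with rat or human liver microsomes at 0.33 mg/mL in 0.1 M Tris-HCl, pH 7.4, with 5 mM MgCl₂ and 1 mM NADPH, at 37 °C. Samples at 0, 7, 17, 30 and 60 min quenched with cold methanol and analysed by LC-MS/MS. Half-life, Cl_int and MF% derived as previously described.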

[19] = Metabolic stability in human liver microsome assessed as elimination half life at 0.1 uM in presence of NADPH incubated upto 60 mins by LC-MS/MS analysis; type: ADME; settings: liver microsomes, read-out: beta t1/2; how it was run: as §5
[20] = Metabolic stability in rat liver microsome assessed as intrinsic clearance at 0.1 uM in presence of NADPH incubated upto 60 mins by LC-MS/MS analysis; type: ADME; settings: microsomes, 1 h; how it was run: as §5
[21] = Metabolic stability in human liver microsome assessed as intrinsic clearance at 0.1 uM in presence of NADPH incubated upto 60 mins by LC-MS/MS analysis; type: ADME; settings: microsomes, 1 h; how it was run: as §5
[22] = Metabolic stability in rat liver microsome assessed as metabolic bioavailability at 0.1 uM in presence of NADPH incubated upto 60 mins by LC-MS/MS analysis; type: ADME; settings: liver microsomes; how it was run: as §5
[23] = Metabolic stability in human liver microsome assessed as metabolic bioavailability at 0.1 uM in presence of NADPH incubated upto 60 mins by LC-MS/MS analysis; type: ADME; settings: liver microsomes; how it was run: as §5
Staphylococcus aureus = experiment: Antibacterial activity against methicillin-sensitive Staphylococcus aureus strains 15 1 to 4 assessed as reduction in bacterial growth incubated for 18 to 20 hrs by CLSI based microdilution method; type: functional; settings: time 18-20 hrs; how it was run: as §1
[24] = system: Staphylococcus epidermidis; experiment: Antibacterial activity against methicillin-sensitive Staphylococcus epidermidis strains 15 1 to 4 assessed as reduction in bacterial growth incubated for 18 to 20 hrs by CLSI based microdilution method; type: functional; settings: time 18-20 hrs; how it was run: as §1
Escherichia coli [25] = experiment: Antibacterial activity against ESBL-producing Escherichia coli ATCC 35218 strains 15 1 to 3 assessed as reduction in bacterial growth incubated for 18 to 20 hrs by CLSI based microdilution method; type: functional; settings: time 18-20 hrs; how it was run: as §2
Escherichia coli [26] = experiment: Antibacterial activity against Escherichia coli ATCC 35218 strains 15 1 to 3 assessed as reduction in bacterial growth incubated for 18 to 20 hrs by CLSI based microdilution method; type: functional; settings: time 18-20 hrs; how it was run: as §2
Pseudomonas aeruginosa [27] = experiment: Antibacterial activity against multidrug resistant Pseudomonas aeruginosa strains 15 1 to 3 assessed as reduction in bacterial growth incubated for 18 to 20 hrs by CLSI based microdilution method; type: functional; settings: time 18-20 hrs; how it was run: as §1
[28] = AUC (0 to infinity) in Sprague-Dawley rat at 4 mg/kg, iv measured upto 24 hrs by LC-MS/MS analysis; type: ADME, organism-based; design: time < 24 hrs, dose 4 mg/kg, route iv; settings: in vivo; how it was run: as §3
[29] = Elimination half life in Sprague-Dawley rat at 4 mg/kg, iv measured upto 24 hrs by LC-MS/MS analysis; type: ADME, organism-based; settings: in vivo, read-out: beta t1/2 (converted); how it was run: as §3
[30] = MRT in Sprague-Dawley rat at 4 mg/kg, iv measured upto 24 hrs by LC-MS/MS analysis; type: ADME, organism-based; settings: in vivo; how it was run: as §3
[31] = Clearance in Sprague-Dawley rat at 4 mg/kg, iv measured upto 24 hrs by LC-MS/MS analysis; type: ADME, organism-based; settings: in vivo; how it was run: as §3
[32] = Volume of distribution at the steady state in Sprague-Dawley rat at 4 mg/kg, iv measured upto 24 hrs by LC-MS/MS analysis; type: ADME, organism-based; settings: in vivo, read-out: Vdss; how it was run: as §3

hERG (KCNH2) potassium channel, sequence (Q12809 whole entry): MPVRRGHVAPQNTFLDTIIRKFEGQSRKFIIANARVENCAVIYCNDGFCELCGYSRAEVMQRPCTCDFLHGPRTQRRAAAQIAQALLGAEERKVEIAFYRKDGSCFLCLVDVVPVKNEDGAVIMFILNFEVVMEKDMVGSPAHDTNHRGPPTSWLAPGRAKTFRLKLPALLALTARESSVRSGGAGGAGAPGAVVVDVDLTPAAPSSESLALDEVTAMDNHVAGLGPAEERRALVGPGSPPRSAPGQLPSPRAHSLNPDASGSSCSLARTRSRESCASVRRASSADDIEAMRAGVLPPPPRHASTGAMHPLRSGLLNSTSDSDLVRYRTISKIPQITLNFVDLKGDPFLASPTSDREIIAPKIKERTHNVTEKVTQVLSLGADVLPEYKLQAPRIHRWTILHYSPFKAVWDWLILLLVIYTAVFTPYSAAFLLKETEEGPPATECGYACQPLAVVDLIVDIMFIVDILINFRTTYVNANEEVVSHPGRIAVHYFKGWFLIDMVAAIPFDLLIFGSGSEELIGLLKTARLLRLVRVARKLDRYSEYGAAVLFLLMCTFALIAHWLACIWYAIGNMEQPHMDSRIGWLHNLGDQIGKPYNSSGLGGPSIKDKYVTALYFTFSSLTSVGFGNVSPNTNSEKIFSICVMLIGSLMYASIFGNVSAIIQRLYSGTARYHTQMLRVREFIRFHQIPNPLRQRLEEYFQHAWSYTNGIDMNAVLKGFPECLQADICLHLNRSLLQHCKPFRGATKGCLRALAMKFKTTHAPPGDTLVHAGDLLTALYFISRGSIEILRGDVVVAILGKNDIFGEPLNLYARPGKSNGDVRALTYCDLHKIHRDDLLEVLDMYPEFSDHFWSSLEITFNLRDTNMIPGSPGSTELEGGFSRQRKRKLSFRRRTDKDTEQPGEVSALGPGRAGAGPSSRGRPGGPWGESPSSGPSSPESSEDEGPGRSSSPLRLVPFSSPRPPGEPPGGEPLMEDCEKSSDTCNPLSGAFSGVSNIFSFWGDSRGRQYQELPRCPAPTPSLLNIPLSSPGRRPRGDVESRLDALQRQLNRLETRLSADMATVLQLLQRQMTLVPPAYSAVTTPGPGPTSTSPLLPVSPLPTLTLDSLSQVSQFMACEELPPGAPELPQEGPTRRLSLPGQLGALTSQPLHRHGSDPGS
Voltage-gated inwardly rectifying potassium channel KCNH2, sequence (Q12809 whole entry): as above

Row | SMILES | MIC (Escherichia coli [1]) [µg/mL] | MIC (Escherichia coli [2]) [µg/mL] | MIC (Escherichia coli [3]) [µg/mL] | MIC (Klebsiella pneumoniae [4]) [µg/mL] | MIC (Klebsiella pneumoniae [5]) [µg/mL] | MIC (Klebsiella pneumoniae [6]) [µg/mL] | MIC (Acinetobacter baumannii [7]) [µg/mL] | MIC (Acinetobacter baumannii [8]) [µg/mL] | MIC (Pseudomonas aeruginosa [9]) [µg/mL] | MIC (Pseudomonas aeruginosa [10]) [µg/mL] | AUC(0-inf) [11] [ng·h/mL] | half-life [12] [h] | MRT [13] [h] | clearance [14] [mL/min/kg] | Vd [15] [L/kg] | inhibition at 2 min, 40 µM [16] [%] | IC50 [17] [µM] | half-life at 0.1 µM [18] [h] | half-life at 0.1 µM [19] [h] | CLH [20] [mL/min/g] | other results
1 | CCNc1cc(F)cc2c1[nH]c1nc(Oc3cnc(C)nc3)nc(N3CC(=C(C)[C@@H](C)N)C3)c12 | 4 (≈ 8.65 µM) | 1 (≈ 2.16 µM) | 1 (≈ 2.16 µM) | > 8 | > 64 | > 64 | 2 (≈ 4.32 µM) | 2 (≈ 4.32 µM) | > 64 | > 64 | 1290 | 6.7 | 4.3 | 64.7 | 16.7 |  |  |  |  |  | 
2 | [2H]C([2H])([2H])Nc1cc(F)cc2c1[nH]c1nc(Oc3cnc(C)nc3)nc(N3CC(=C(C)C(C)N)C3)c12 (stereo unspecified) | 0.25 (≈ 0.554 µM) | 0.25 (≈ 0.554 µM) | 0.125 (≈ 0.277 µM) | 1 (≈ 2.21 µM) | 4 (≈ 8.86 µM) | 2 (≈ 4.43 µM) | 0.25 (≈ 0.554 µM) | 0.25 (≈ 0.554 µM) | 4 (≈ 8.86 µM) | 2 (≈ 4.43 µM) | 696 | 7.2 | 5.9 | 121 | 43.2 | 14.2 | > 40 | 0.337 | 3.47 | 104 | CLH [21]: 10.1 mL/min/g; Fh at 1 h, 0.1 µM [22]: 30%; Fh at 1 h, 0.1 µM [23]: 66%
3 | CNc1cc(F)cc2c1[nH]c1nc(Oc3cnc(C)nc3)nc(N3CC(=CC(C)N)C3)c12 (stereo unspecified) | 1 (≈ 2.3 µM) | 1 (≈ 2.3 µM) | 0.5 (≈ 1.15 µM) | 4 (≈ 9.21 µM) | 8 (≈ 18.4 µM) | 4 (≈ 9.21 µM) | 0.5 (≈ 1.15 µM) | 0.5 (≈ 1.15 µM) | 8 (≈ 18.4 µM) | 4 (≈ 9.21 µM) |  |  |  |  |  | 32.3 | > 40 | 0.2 | 1.78 | 180.9 | MIC (Staphylococcus aureus): < 0.008 µg/mL; MIC [24]: < 0.008 µg/mL; MIC (Escherichia coli [25]): 0.125 µg/mL (≈ 0.288 µM); MIC (Escherichia coli [26]): 0.06 µg/mL (≈ 0.138 µM); MIC (Pseudomonas aeruginosa [27]): 0.5 µg/mL (≈ 1.15 µM); CLH [21]: 19.6 mL/min/g; Fh at 1 h, 0.1 µM [22]: 19.7%; Fh at 1 h, 0.1 µM [23]: 50%; AUC(0-inf) [28]: 836 ng·h/mL; half-life [29]: 9 h; MRT [30]: 6.8 h; clearance [31]: 81.5 mL/min/kg; Vd [32]: 33.4 L/kg
